Experimental data published in ChEMBL document CHEMBL1212757, “A single mutation in enzyme I of the sugar phosphotransferase system confers penicillin tolerance to Streptococcus gordonii” (2010).
Converted amounts (≈) assume the structure as drawn. The source made the active and inactive calls. No cut-off for these calls is given here.

How the values were obtained:
[1] = test system: Streptococcus gordonii; experiment: Antimicrobial activity against wild type streptomycin-susceptible Streptococcus gordonii assessed as bacterial count at 2 ug/ml after 24 hrs by macrodilution method; type: functional
How it was run: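 Time-kill assay: exponentially growing cultures in BHI broth at 37°C without aeration. Penicillin G was added at 2 μg/ml when OD600 reached 0.2 (about 1 × 10^8 CFU/ml). Viable counts were taken on agar plates, and the result is the loss of log10 CFU/ml after 24 h of exposure.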

[2] = test system: Streptococcus gordonii; experiment: Antimicrobial activity against […] and streptomycin-resistant Streptococcus gordonii Tol1 harboring Tol1 mutation in ptsI assessed as bacterial count at 2 ug/ml after 24 hrs by macrodilution assay; type: functional
[3] = test system: Streptococcus gordonii; experiment: Antimicrobial activity against erythromycin- and streptomycin-resistant Streptococcus gordonii Tol1 harboring R483P mutation in ptsI assessed as bacterial count at 2 ug/ml after 24 hrs by macrodilution technique; type: functional
[4] = test system: Streptococcus gordonii; experiment: Antimicrobial activity against wild type streptomycin-susceptible Streptococcus gordonii after 24 hrs by macrodilution method; type: functional
How it was run: (§1)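 MIC by standard broth macrodilution; streptococci grown at 37°C in BHI broth without aeration.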

[5] = test system: Streptococcus gordonii; experiment: Antimicrobial activity against […] and streptomycin-resistant Streptococcus gordonii Tol1 harboring Tol1 mutation in ptsI after 24 hrs by macrodilution assay; type: functional; details: Tol1, 24 h; how it was run: as §1
[6] = test system: Streptococcus gordonii; experiment: Antimicrobial activity against wild type streptomycin-susceptible Streptococcus gordonii harboring P483R mutation in ptsI assessed as bacterial count at 2 ug/ml after 24 hrs by macrodilution technique
[7] = test system: Streptococcus gordonii; experiment: Antimicrobial activity against wild type streptomycin-susceptible Streptococcus gordonii assessed as decrease in [14C]glucose uptake at 2 ug/ml after 60 mins by liquid scintillation counting; type: functional, organism-based
How it was run: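 Cells were grown in BHI to OD550 of about 0.3, then exposed to penicillin at 2 μg/ml for 20, 40 or 60 min. They were washed in PBS-5 mM MgCl2, concentrated, and preincubated for 10 min at 35°C. Uptake was started with 20 mM stock [14C]glucose (600 dpm/nmol). Timed aliquots went into cold stop buffer, were filtered on glass fiber, and were counted by scintillation. A 4°C high-dilution sample corrected for nonspecific binding.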

[8] = test system: Streptococcus gordonii; experiment: Antimicrobial activity against wild type streptomycin-susceptible Streptococcus gordonii harboring […] mutation in ptsI assessed as decrease in [14C]glucose uptake at 2 ug/ml after 60 mins by liquid scintillation counting; type: functional, organism-based
How it was run: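 Cells grown in BHI to OD550 ca 0.3, exposed to 2 μg/ml penicillin for 20, 40 or 60 min, washed in PBS-5 mM MgCl2, preincubated 10 min at 35°C; uptake started with [14C]glucose (600 dpm/nmol), aliquots diluted in cold stopping buffer, filtered on glass fibre, counted by liquid scintillation; 4°C high-dilution adsorption control.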

[9] = test system: Streptococcus gordonii; experiment: (§2) Antimicrobial activity against wild type streptomycin-susceptible Streptococcus gordonii infected in Wistar rat assessed as decrease in bacterial infection at 300000 U/kg, sc administered 16 hrs after infection every 12 hrs for 2 days measured within 3 days post last dose; type: functional, organism-based
How it was run: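 Female Wistar rats carried sterile aortic vegetations. After 24 h they were challenged i.v. with 10^7 CFU of exponential-phase streptococci in 0.5 ml saline. From 16 h post-inoculation, procaine penicillin 300,000 U/kg was given s.c. every 12 h for 2 days. Untreated controls were killed at therapy onset, and treated rats 12 h after the trough of the last dose. Vegetations were weighed and plated for CFU.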

[10] = test system: Streptococcus gordonii; experiment: as §2, with “gordonii harboring […] mutation in ptsI” for “gordonii”; type: functional, organism-based
[11] = test system: Streptococcus gordonii; experiment: (§3) Antimicrobial activity against penicillin- and streptomycin-resistant Streptococcus gordonii Tol1 harboring Tol1 mutation infected in Wistar rat assessed as protection against bacterial infection at 300000 U/kg, sc administered 16 hrs after infection every 12 hrs for 2 days measured within 3 days post last dose; type: functional, organism-based
[12] = test system: Streptococcus gordonii; experiment: as §3, with “against erythromycin-” for “against penicillin-”, “harboring R483P” for “harboring Tol1”, “mutation in ptsI” for “mutation”; type: functional, organism-based

Compound: C[C@@H](O)[C@H]1C(=O)N2C(C(=O)O)=C(SCCNC=N)C[C@H]12 [IMIPENEM ANHYDROUS]
- Activity [1]: 6.1 log10CFU/ml
- Activity [2]: 2 log10CFU/ml
- Activity [3]: 5.3 log10CFU/ml
- MIC [4]: 4 ng/mL (≈ 0.0134 µM)
- MIC [5]: 4 ng/mL (≈ 0.0134 µM)
- Activity [6]: 2.1 log10CFU/ml

Compound: CC1(C)S[C@@H]2[C@H](NC(=O)Cc3ccccc3)C(=O)N2[C@H]1C(=O)O [PENICILLIN G]
- Activity [1]: 4.5 log10CFU/ml
- Activity [2]: 0.6 log10CFU/ml
- Activity [3]: 3.9 log10CFU/ml
- MIC [4]: 8 ng/mL (≈ 0.0239 µM)
- MIC [5]: 8 ng/mL (≈ 0.0239 µM)
- inhibition [7]: Active
- inhibition [8]: Active
- inhibition [9]: Active
- inhibition [10]: inactive
- inhibition [11]: inactive
- Activity [12]: Active
- Activity [6]: 0.7 log10CFU/ml
